From ChEMBL document CHEMBL2311339, “Identification of GZD824 as an orally bioavailable inhibitor that targets phosphorylated and nonphosphorylated breakpoint cluster region-Abelson (Bcr-Abl) kinase and overcomes clinically acquired mutation-induced resistance against imatinib” (J Med Chem, 2013)
Calls of active or inactive are those of the source. The calls are words filed in the database; no cut-off is given here.

Tests used:
[1] = Cytotoxicity against mouse BA/F3 cells expressing BCR-ABL E355G mutant assessed as growth inhibition after 72 hrs by CCK-8 assay; details: BaF3, 72 h
[2] = Cytotoxicity against mouse BA/F3 cells expressing BCR-ABL E255K mutant assessed as growth inhibition after 72 hrs by CCK-8 assay; details: BaF3, 72 h
[3] = Cytotoxicity against mouse BA/F3 cells expressing BCR-ABL F486S mutant assessed as growth inhibition after 72 hrs by CCK-8 assay; details: BaF3, 72 h
[4] = Cytotoxicity against mouse BA/F3 cells expressing wild type BCR-ABL assessed as growth inhibition after 72 hrs by CCK-8 assay; details: BaF3, 72 h
[5] = Cytotoxicity against mouse BA/F3 cells expressing BCR-ABL F317V mutant assessed as growth inhibition after 72 hrs by CCK-8 assay; details: BaF3, 72 h
[6] = Cytotoxicity against mouse BA/F3 cells expressing BCR-ABL Y253H mutant assessed as growth inhibition after 72 hrs by CCK-8 assay; details: BaF3, 72 h
[7] = Cytotoxicity against mouse BA/F3 cells expressing BCR-ABL H396R mutant assessed as growth inhibition after 72 hrs by CCK-8 assay; details: BaF3, 72 h
[8] = Cytotoxicity against mouse BA/F3 cells expressing BCR-ABL M351T mutant assessed as growth inhibition after 72 hrs by CCK-8 assay; details: BaF3, 72 h
[9] = Cytotoxicity against mouse BA/F3 cells expressing BCR-ABL L248V mutant assessed as growth inhibition after 72 hrs by CCK-8 assay; details: BaF3, 72 h
cells [10] = details: Mus musculus, BaF3, 72 h
[11] = Cytotoxicity against mouse BA/F3 cells assessed as growth inhibition after 72 hrs by CCK-8 assay; details: BaF3, 72 h
[12] = Cytotoxicity against mouse BA/F3 cells expressing BCR-ABL F317L mutant assessed as growth inhibition after 72 hrs by CCK-8 assay; details: BaF3, 72 h
[13] = Cytotoxicity against mouse BA/F3 cells expressing BCR-ABL E255V mutant assessed as growth inhibition after 72 hrs by CCK-8 assay; details: BaF3, 72 h
cells [14] = details: Mus musculus, BaF3, 72 h; remark: listed apart in the source
[15] = Cytotoxicity against mouse BA/F3 cells expressing BCR-ABL Y253F mutant assessed as growth inhibition after 72 hrs by CCK-8 assay; details: BaF3, 72 h
[16] = Cytotoxicity against mouse BA/F3 cells expressing BCR-ABL E359V mutant assessed as growth inhibition after 72 hrs by CCK-8 assay; details: BaF3, 72 h
BaF3 [17] = test: Antitumor activity against mouse BA/F3 cells expressing BCR-ABL T315I mutant allografted in SCID mouse assessed as suppression of cell proliferation at 100 mg/kg/day, po qd for 10 days relative to untreated vehicle; assay type: functional, organism-based
Outline: (§1)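 Ba/F3 cells coexpressing Bcr-Abl T315I and firefly luciferase were injected iv (2 × 10^6 cells/0.1 mL saline) into SCID nude mice. At 5−7 days, mice were imaged after ip D-luciferin under halothane and randomized by signal. Dosing was oral gavage once daily for 10 days in DMSO/Cremophor/ethanol/saline vehicle. Luminescence was imaged after dosing; survival was analysed by Kaplan−Meier with log-rank test.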

BaF3 [18] = test: Antitumor activity against mouse BA/F3 cells expressing wild type BCR-ABL allografted in SCID mouse assessed as inhibition of tumor growth at 50 mg/kg, po qd for 14 days; assay type: functional, organism-based; design: dose 50 mg/kg
Outline: (§2)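 Subcutaneous allograft: Ba/F3 cells stably carrying Bcr-Abl (WT or T315I), 2.5 × 10^7 cells/mL in saline, 0.2 mL into the right flank. Randomized at 100−200 mm3, n = 10 per group. Oral gavage once daily for 14 days in DMSO/Cremophor/ethanol/saline vehicle. Tumor volume (L × W²/2) every 2 days; unpaired t test versus vehicle.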

cells [19] = details: Mus musculus, BaF3, 72 h; remark: listed apart in the source
BaF3 [20] = test: Antitumor activity against mouse BA/F3 cells expressing BCR-ABL T315I mutant allografted in SCID mouse assessed as increased survival at 100 mg/kg/day, po qd for 10 days; assay type: functional, organism-based; outline: as §1
BaF3 [21] = test: Antitumor activity against mouse BA/F3 cells expressing BCR-ABL T315I mutant allografted in SCID mouse assessed as inhibition of tumor growth at 100 mg/kg/day, po qd for 14 days; assay type: functional, organism-based; outline: as §2
K562 [22] = test: Antitumor activity against human K562 cells xenografted in mouse assessed as induction of tumor stasis at 50 mg/kg, […]; assay type: functional, organism-based; design: dose 50 mg/kg
[23] = Cytotoxicity against human KU812 cells expressing BCR-ABL assessed as growth inhibition after 72 hrs by CCK-8 assay; assay type: functional, cell-based; details: KU812, 72 h
Outline: (§3)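 Log-phase human leukemia cells were seeded at about 3000 cells/well and treated 24 h later for 72 h. CCK-8 was then incubated with the cells for 3 h and read as OD450 − OD650. Viability was normalized to vehicle wells and cell-free blanks, and IC50 taken as the mean of three experiments.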

K562 [24] = test: Cytotoxicity against imatinib-resistant human K562 cells expressing BCR-ABL Q252H mutant assessed as growth inhibition after 72 hrs by CCK-8 assay; assay type: functional, cell-based; details: K562, 72 h
Outline: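 The K562 subline was made imatinib-resistant by 3 months of exposure to imatinib from 0.1 to 5 μM, followed by clonal selection and sequencing to confirm Q252H. Cells were seeded at about 3000 cells/well, treated 24 h later for 72 h, then given CCK-8 for 3 h. Read-out was OD450 − OD650 normalized to vehicle; IC50 is the mean of three experiments.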

[25] = Cytotoxicity against human SUP-B15 cells expressing BCR-ABL assessed as growth inhibition after 72 hrs by CCK-8 assay; assay type: functional, cell-based; details: SUP-B15, 72 h; outline: as §3
U-937 = test: Cytotoxicity against human U937 cells […] assessed as growth inhibition after 72 hrs by CCK-8 assay; assay type: functional, cell-based; details: U-937, 72 h; outline: as §3
HL-60 = test: Cytotoxicity against human HL60 cells […] assessed as growth inhibition after 72 hrs by CCK-8 assay; assay type: functional, cell-based; details: HL-60, 72 h; outline: as §3
MOLT-4 = test: Cytotoxicity against human MOLT4 cells […] assessed as growth inhibition after 72 hrs by CCK-8 assay; assay type: functional, cell-based; details: MOLT-4, 72 h; outline: as §3
K562 [26] = test: Cytotoxicity against human K562 cells expressing BCR-ABL assessed as growth inhibition after 72 hrs by CCK-8 assay; assay type: functional, cell-based; details: K562, 72 h; outline: as §3

With `Cc1cn(-c2cc(NC(=O)c3ccc(C)c(Nc4nccc(-c5cccnc5)n4)c3)cc(C(F)(F)F)c2)cn1` [NILOTINIB] as the compound, how does the IC50 [1] read?
Its IC50 is 130 nM.

And the IC50 [2]?
Its IC50 is 170 nM.

And the IC50 [3]?
Its IC50 is 9.5 nM.

What about the IC50 [4] of the same compound?
Its IC50 is 22 nM.

What about the IC50 [5] of the same compound?
Its IC50 is 2900 nM.

What about the IC50 [6] of the same compound?
Its IC50 is 1000 nM.

What about the IC50 [7] of the same compound?
The IC50 was 21100 nM.

And the IC50 [8]?
Its IC50 is 3 nM.

What about the IC50 [9] of the same compound?
The IC50 was 3000 nM.

What about the IC50 (cells [10]) of the same compound?
Its IC50 is 16000 nM.

And the IC50 [11]?
The IC50 was 15100 nM.

What about the IC50 [12] of the same compound?
Its IC50 is 160 nM.

What about the IC50 [13] of the same compound?
The IC50 was 1200 nM.

And the IC50 (cells [14])?
Its IC50 is 150 nM.

And the IC50 [15]?
Its IC50 is 1400 nM.

Which IC50 [16] does the source give for `Cc1ccc(NC(=O)c2ccc(CN3CCN(C)CC3)cc2)cc1Nc1nccc(-c2cccnc2)n1` [IMATINIB] here?
The IC50 was 590 nM.

What about the Activity (BaF3 [17]) of the same compound?
Its Activity is “inactive”.

What about the IC50 [1] of the same compound?
Its IC50 is 1600 nM.

And the IC50 [2]?
The IC50 was 5600 nM.

And the IC50 [3]?
The IC50 was 1000 nM.

And the IC50 [5]?
Its IC50 is 9500 nM.

And the IC50 [6]?
The IC50 was 12500 nM.

And the TGI (BaF3 [18])?
Its TGI is “Active”.

And the IC50 [7]?
Its IC50 is 11100 nM.

What about the IC50 (cells [19]) of the same compound?
The IC50 was 3600 nM.

And the Activity (BaF3 [20])?
The Activity was “inactive”.

What about the IC50 [8] of the same compound?
Its IC50 is 240 nM.

And the IC50 [9]?
The IC50 was 12200 nM.

What about the IC50 (cells [10]) of the same compound?
Its IC50 is 12200 nM.

What about the IC50 [11] of the same compound?
The IC50 was 13500 nM.

And the IC50 [12]?
Its IC50 is 3300 nM.

And the IC50 [13]?
Its IC50 is over 10000 nM.

And the IC50 (cells [14])?
The IC50 was 5200 nM.

And the TGI (BaF3 [21])?
The TGI was “inactive”.

What about the Activity (K562 [22]) of the same compound?
Its Activity is “inactive”.

What about the IC50 [15] of the same compound?
The IC50 was 9200 nM.

Which IC50 [23] does the source give for `CC(=O)O[C@H]1C(=O)[C@@]2(C)[C@H]([C@H](OC(=O)c3ccccc3)[C@]3(O)C[C@H](OC(=O)[C@H](O)[C@@H](NC(=O)c4ccccc4)c4ccccc4)C(C)=C1C3(C)C)[C@]1(OC(C)=O)CO[C@@H]1C[C@@H]2O` [PACLITAXEL] here?
Its IC50 is 5.3 nM.

And the IC50 (K562 [24])?
Its IC50 is 7 nM.

What about the IC50 [25] of the same compound?
The IC50 was 8 nM.

What about the IC50 (U-937) of the same compound?
Its IC50 is 2.3 nM.

What about the IC50 (HL-60) of the same compound?
The IC50 was 5.8 nM.

What about the IC50 (MOLT-4) of the same compound?
The IC50 was 2.7 nM.

And the IC50 (K562 [26])?
Its IC50 is 5.1 nM.

Which results are given for `Cc1nc(Nc2ncc(C(=O)Nc3c(C)cccc3Cl)s2)cc(N2CCN(CCO)CC2)n1` [DASATINIB]?
IC50 [16]: 1.3 nM; IC50 [1]: 15 nM; IC50 [2]: 3.2 nM; IC50 [3]: 0.9 nM; IC50 [4]: 1.9 nM; IC50 [5]: 25 nM; IC50 [6]: 2.3 nM; IC50 [7]: 3800 nM; IC50 (cells [19]): 8 nM; IC50 [8]: 0.2 nM; IC50 [9]: 29 nM; IC50 (cells [10]): 3600 nM; IC50 [11]: 2500 nM; IC50 [12]: 19 nM; IC50 [13]: 23 nM; IC50 (cells [14]): 5.1 nM; IC50 [15]: 17 nM
